Where two headings read alike, the source gives them in different places. Where a SMILES comes first, the peptide text is derived from it. Bridges are numbered along the chain shown (N, C = ends). [ ]: non-standard residue; d: D form. S5 = C=CCCC[C@](C)(N)C(=O)O
How the values were obtained:
KRAS^G12C protein = KRAS^G12C protein (Homo sapiens, UniProt P01116, G12C); assay: Bio-Layer Interferometry; format: binding
Outline: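 The biotinylated protein was captured on SSA sensors in an Octet RED 96. Test peptides were run at various concentrations, and KD was calculated from the binding kinetics.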

[1] = Plasma stability in rat plasma; format: in vitro ADME, Sprague–Dawley rats; conditions: 1300 μg/mL, 0 min, HPLC
Outline: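 Heparinised blood was drawn from the femoral artery of Sprague–Dawley rats and centrifuged at 4 °C, 4000 r/min for 10 min to give plasma. Plasma spiked with test peptide was incubated at 37 °C. Aliquots were precipitated in 3 volumes of methanol–acetonitrile (50:50), vortexed and centrifuged, and the supernatant was analysed by C18 RP-HPLC with a 0.1% TFA water/acetonitrile gradient.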

H358 cells [2] = assay: Cell viability, CCK8 assay; format: cell-based; conditions: read-out: IC50, H358 cell viability, n = 3
Outline: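 H358 cells in RPMI-1640 with 10% FBS were plated overnight, then incubated with diluted series of test peptide for 24 h, or 36, 48 and 72 h. CCK8 reagent was added for 1 h at 37 °C and absorbance read at 450 nm. Mean ± SD of three independent experiments.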

[3] = Circular dichroism spectroscopy, α-helicity; format: physicochemical; conditions: CD, 0.3 mg/mL in 1×PBS pH 7.4, 25 °C, 190–260 nm, average of three readings
Outline: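 Spectra were taken in a 1.0 mm path quartz cell with 1 nm bandwidth, 50 nm/min scan speed and 1 s response time. Peptide was also run in PBS with 50% trifluoroethanol. Spectra were converted to mean residue ellipticity (deg·cm²/dmol) versus wavelength.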

[4] = tested on: cyclin-dependent kinase 1 (CDK1); assay: Western blot, CDK1 expression in H358 cells; format: cell-based; conditions: H358 cells, 0, 5, 10, 20 μmol/L, 24 h
Outline: (§1)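 H358 cells treated with test peptide for 24 h were lysed on ice for 1 h in buffer with phosphatase inhibitor cocktail and PMSF. Proteins were separated by SDS-PAGE and transferred to PVDF. Membranes were incubated with primary antibody at 4 °C overnight, then HRP goat anti-rabbit IgG for 100 min, and imaged by chemiluminescence. GAPDH was probed alongside.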

circular dichroism = conditions: PBS; pH 7.4; 25 °C; 0.3 mg/mL
cyclin B1 = assay: Western blot, cyclin B1 expression in H358 cells; format: cell-based; conditions: H358 cells, 0, 5, 10, 20 μmol/L, 24 h
Outline: as §1

caspase 3 = assay: Western blot, caspase 3 expression in H358 cells; format: cell-based; conditions: H358 cells, 0, 5, 10, 20 μmol/L, 24 h
Outline: as §1

H358 cells [5] = assay: Cell cycle analysis by flow cytometry; format: cell-based; conditions: 24-h treatment, highest concentration of the series, control 16.76%
trypsin = assay: Enzymatic degradation by trypsin; format: in vitro ADME; conditions: 150 μg/mL peptide, 3 μg/mL trypsin, NH4HCO3 buffer, 37 °C, HPLC, n = 3
Outline: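 Test peptide was digested with trypsin or chymotrypsin (peptide:enzyme weight ratio 50:1) in NH4HCO3 buffer at 37 °C. Samples were taken at 0, 30 min and 1, 2, 6, 12 and 24 h and quenched with 1% (v/v) formic acid. Analysis was by C18 RP-HPLC with a 0.1% TFA water/acetonitrile gradient (20→90% B over 30 min, 1 mL/min).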

BAX = assay: Western blot, BAX expression in H358 cells; format: cell-based; conditions: H358 cells, 0, 5, 10, 20 μmol/L, 24 h
Outline: as §1

BCL-2 = assay: Western blot, BCL-2 expression in H358 cells; format: cell-based; conditions: H358 cells, 0, 5, 10, 20 μmol/L, 24 h
Outline: as §1

H358 cells [6] = assay: Annexin V-FITC apoptosis assay by flow cytometry; format: cell-based; conditions: 24 h, control 36.42%
[7] = biological target: hexahistidine-tagged recombinant human KRAS^G12C (human) (UniProt P01116); assay: BLI

Question: With `CC[C@H](C)[C@H](NC(=O)CNC(=O)[C@H](Cc1ccccc1)NC(=O)[C@H](Cc1ccccc1)NC(=O)[C@H](CCCNC(=N)N)NC(=O)[C@H](CCCNC(=N)N)NC(C)=O)C(=O)N[C@@]1(C)CCCC=CCCC[C@@](C)(C(=O)N[C@@H](CC(C)C)C(=O)N[C@@H](CCCCN)C(=O)N[C@H](C(=O)N[C@@H](CCC(=O)O)C(=O)N[C@@H](CCC(=O)O)C(=O)NCC(=O)N[C@@H](CC(N)=O)C(N)=O)[C@@H](C)O)NC(=O)[C@H](CC(N)=O)NC(=O)[C@H]([C@@H](C)O)NC(=O)[C@H](CC(C)C)NC1=O` [Peptide 1, reference compound] as the molecule, how does the Kd (KRAS^G12C protein) read?
Answer: 58.3 µM

Question: What about the kon (KRAS^G12C protein) of the same molecule?
Answer: 14800 M⁻¹ s⁻¹

Question: What about the “plasma stability, characteristic peak in the chromatogram” value [1] of the same molecule?
Answer: No characteristic peaks were observed

Question: And the IC50 (H358 cells [2]; CCK8, 24-h incubation)?
Answer: 21.2 µM

Question: And the “α-helicity in PBS” value [3]?
Answer: 16.20%

Question: What does the source list for `CC[C@H](C)[C@H](NC(=O)CNC(=O)[C@H](Cc1ccccc1)NC(=O)[C@H](Cc1ccccc1)NC(C)=O)C(=O)N[C@@]1(C)CCCC=CCCC[C@@](C)(C(=O)N[C@@H](CC(C)C)C(=O)N[C@@H](CCCCN)C(=O)N[C@H](C(=O)N[C@@H](CCC(=O)O)C(N)=O)[C@@H](C)O)NC(=O)[C@H](CC(N)=O)NC(=O)[C@H]([C@@H](C)O)NC(=O)[C@H](CC(C)C)NC1=O` [Peptide 2] (Ac-FFGI[S5]LTN[S5]LKTE-NH2; staple 5-9)?
Answer: Kd (KRAS^G12C protein): 21.7 µM; kon (KRAS^G12C protein): 43600 M⁻¹ s⁻¹

Question: For `CC[C@H](C)[C@H](NC(=O)CNC(=O)[C@H](Cc1ccccc1)NC(C)=O)C(=O)N[C@@]1(C)CCCC=CCCC[C@@](C)(C(=O)N[C@@H](CC(C)C)C(=O)N[C@@H](CCCCN)C(=O)N[C@H](C(N)=O)[C@@H](C)O)NC(=O)[C@H](CC(N)=O)NC(=O)[C@H]([C@@H](C)O)NC(=O)[C@H](CC(C)C)NC1=O` [Peptide 3] (Ac-FGI[S5]LTN[S5]LKT-NH2; staple 4-8), which CDK1 expression [4] is on record?
Answer: significantly downregulated

Question: What about the helicity (circular dichroism) of the same molecule?
Answer: 18.9%

Question: What about the “cyclin B1 expression” value (cyclin B1) of the same molecule?
Answer: significantly downregulated

Question: And the “caspase 3 expression” value (caspase 3)?
Answer: increased

Question: What about the “percentage of cells in the G2/M” value (H358 cells [5]) of the same molecule?
Answer: 49.79%

Question: What about the kon (KRAS^G12C protein) of the same molecule?
Answer: 4600 M⁻¹ s⁻¹

Question: And the “percentage of trypsin hydrolysate (g) of the peptide” value (trypsin; 12 h)?
Answer: 78%

Question: What about the “percentage of trypsin hydrolysate (g) of the peptide” value (trypsin; 24 h) of the same molecule?
Answer: 34%

Question: What about the “pro-apoptotic BAX protein expression” value (BAX) of the same molecule?
Answer: insignificant effect

Question: What about the IC50 (H358 cells [2]; CCK8, 24-h incubation) of the same molecule?
Answer: 15.7 µM

Question: And the IC50 (H358 cells [2]; CCK8, 36-h incubation)?
Answer: 7.55 µM

Question: What about the IC50 (H358 cells [2]; CCK8, 48-h incubation) of the same molecule?
Answer: 5.75 µM

Question: And the IC50 (H358 cells [2]; CCK8, 72-h incubation)?
Answer: 6.68 µM

Question: And the “anti-apoptotic BCL-2 protein expression” value (BCL-2)?
Answer: obviously inhibited

Question: And the “α-helicity in PBS” value [3]?
Answer: 18.93%

Question: And the “proportion of apoptotic cells (Q2 + Q3)” value (H358 cells [6]; 2.5 μmol/L)?
Answer: 56.63%

Question: And the “proportion of apoptotic cells (Q2 + Q3)” value (H358 cells [6]; 10 μmol/L)?
Answer: 61.40%

Question: And the “proportion of apoptotic cells (Q2 + Q3)” value (H358 cells [6]; 20 μmol/L)?
Answer: 70.70%

Question: Which results are given for `CC[C@H](C)[C@H](NC(=O)CNC(C)=O)C(=O)N[C@@]1(C)CCCC=CCCC[C@@](C)(C(=O)N[C@@H](CC(C)C)C(=O)N[C@@H](CCCCN)C(N)=O)NC(=O)[C@H](CC(N)=O)NC(=O)[C@H]([C@@H](C)O)NC(=O)[C@H](CC(C)C)NC1=O` [Peptide 4] (Ac-GI[S5]LTN[S5]LK-NH2; staple 3-7)?
Answer: Kd (KRAS^G12C protein): 25 µM; kon (KRAS^G12C protein): 97.6 M⁻¹ s⁻¹

Question: With `CC[C@H](C)[C@H](NC(C)=O)C(=O)N[C@@]1(C)CCCC=CCCC[C@@](C)(C(=O)N[C@@H](CC(C)C)C(N)=O)NC(=O)[C@H](CC(N)=O)NC(=O)[C@H]([C@@H](C)O)NC(=O)[C@H](CC(C)C)NC1=O` [Peptide 5] (Ac-I[S5]LTN[S5]L-NH2; staple 2-6) as the molecule, how does the kon (KRAS^G12C protein) read?
Answer: 3.12 M⁻¹ s⁻¹

Question: And the Kd (KRAS^G12C protein; BLI, dissociation rate constant)?
Answer: 1.06 s⁻¹

Question: Which kon (KRAS^G12C protein) does the source give for `CC(=O)N[C@@]1(C)CCCC=CCCC[C@@](C)(C(N)=O)NC(=O)[C@H](CC(N)=O)NC(=O)[C@H]([C@@H](C)O)NC(=O)[C@H](CC(C)C)NC1=O` [Peptide 6] (Ac-[S5]LTN[S5]-NH2; staple 1-5) here?
Answer: 3.22 M⁻¹ s⁻¹

Question: With `CC[C@H](C)[C@H](NC(C)=O)C(=O)N[C@@]1(C)CCCC=CCCC[C@@](C)(C(=O)N[C@@H](CC(C)C)C(=O)N[C@@H](CCCCN)C(=O)N[C@H](C(N)=O)[C@@H](C)O)NC(=O)[C@H](CC(N)=O)NC(=O)[C@H]([C@@H](C)O)NC(=O)[C@H](CC(C)C)NC1=O` [Peptide 7] (Ac-I[S5]LTN[S5]LKT-NH2; staple 2-6) as the molecule, how does the Kd (KRAS^G12C protein) read?
Answer: 87.2 µM

Question: And the kon (KRAS^G12C protein)?
Answer: 64.7 M⁻¹ s⁻¹

Question: And the “α-helicity in PBS” value [3]?
Answer: 17.90%

Question: Which Kd (KRAS^G12C protein) does the source give for `CC(=O)N[C@@]1(C)CCCC=CCCC[C@@](C)(C(=O)N[C@@H](CC(C)C)C(=O)N[C@@H](CCCCN)C(=O)N[C@H](C(N)=O)[C@@H](C)O)NC(=O)[C@H](CC(N)=O)NC(=O)[C@H]([C@@H](C)O)NC(=O)[C@H](CC(C)C)NC1=O` [Peptide 8] (Ac-[S5]LTN[S5]LKT-NH2; staple 1-5) here?
Answer: 29.1 µM

Question: And the kon (KRAS^G12C protein)?
Answer: 1750 M⁻¹ s⁻¹

Question: With `CC[C@H](C)[C@H](NC(=O)CNC(=O)[C@H](Cc1ccccc1)NC(C)=O)C(=O)N[C@@]1(C)CCCC=CCCC[C@@](C)(C(=O)N[C@@H](CC(C)C)C(N)=O)NC(=O)[C@H](CC(N)=O)NC(=O)[C@H]([C@@H](C)O)NC(=O)[C@H](CC(C)C)NC1=O` [Peptide 9] (Ac-FGI[S5]LTN[S5]L-NH2; staple 4-8) as the molecule, how does the Kd (KRAS^G12C protein) read?
Answer: 64.9 µM

Question: What about the kon (KRAS^G12C protein) of the same molecule?
Answer: 1630 M⁻¹ s⁻¹

Question: Which results are given for `CC[C@H](C)[C@H](NC(=O)CNC(=O)[C@H](Cc1ccccc1)NC(C)=O)C(=O)N[C@@]1(C)CCCC=CCCC[C@@](C)(C(N)=O)NC(=O)[C@H](CC(N)=O)NC(=O)[C@H]([C@@H](C)O)NC(=O)[C@H](CC(C)C)NC1=O` [Peptide 10] (Ac-FGI[S5]LTN[S5]-NH2; staple 4-8)?
Answer: Kd (KRAS^G12C protein): 131 µM; kon (KRAS^G12C protein): 294 M⁻¹ s⁻¹

Question: For SAH-SOS1A (peptide 1), which koff [7] is on record?
Answer: 0.862 s⁻¹

Reference: PMC8463269 (Acta Pharmaceutica Sinica. B, 2021)
